According to ChEMBL document CHEMBL3421596, “A facile synthesis and microtubule-destabilizing properties of 4-(1H-benzo[d]imidazol-2-yl)-furazan-3-amines” (Eur J Med Chem, 2015):

Assays:
Assay type in all cases: functional
[1] = Cytotoxicity against human NCI60 cells assessed as cell growth at 10 uM; details: read-out: Activity
Method in brief: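 NCI60 panel screened by the NCI Developmental Therapeutics Program at a single 10 µM concentration; mean cell growth percent reported.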

[2] = tested on: Paracentrotus lividus; test: Antiproliferative activity in sea urchin embryo assessed as destabilization of microtubule by measuring embryo spinning after 15 mins to 20 hrs
[3] = tested on: Paracentrotus lividus; test: Antiproliferative activity in sea urchin embryo assessed as antimitotic activity by measuring cleavage arrest exposed for 8 to 20 mins after fertilization and 45 to 55 mins before first mitotic cycle completion measured 2.5 to […] after fertilization
[4] = tested on: Paracentrotus lividus; test: Antiproliferative activity in sea urchin embryo assessed as antimitotic activity by measuring cleavage alteration exposed for 8 to 20 mins after fertilization and 45 to 55 mins before first mitotic cycle completion measured 2.5 to […] after fertilization
[5] = Cytotoxicity against human NCI60 cells

Structure (SMILES)	growth at 10 µM [1] [%]	EC [2] [µM]	EC [3] [µM]	EC [4] [µM]	GI50 [5] [nM]
Nc1nonc1-c1nc2cc(Cl)ccc2[nH]1	97.1	>5	>4	2	–
Nc1nonc1-c1nc2ccccc2n1CC(=O)NCc1ccc(F)cc1	102	>4	>4	4	–
Nc1nonc1-c1nc2ccccc2n1CCO	102	–	–	–	–
c1ccc2[nH]c(-c3nonc3-n3cccc3)nc2c1	104	>4	>4	>4	–
COc1ccc2[nH]c(-c3nonc3-n3cccc3)nc2c1	104	>4	>4	2	–
CCOc1ccc(Cn2c(-c3nonc3N)nc3ccccc32)cc1OCC	81	>4	>4	>4	–
Nc1nonc1-c1nc2ccccc2n1Cc1cc2c(cc1Cl)OCO2	88.3	>4	>4	>4	–
N#CCn1c(-c2nonc2N)nc2ccccc21	102	>4	>4	>4	–
Nc1nonc1-c1nc2ccccc2n1Cc1c(F)cccc1Cl	91.9	>4	>4	>4	–
Nc1nc(N)nc(Cn2c(-c3nonc3N)nc3ccccc32)n1	102	>4	>4	>4	–
CC(=O)Nc1nonc1-c1nc2ccccc2n1Cc1ccc(Cl)cc1Cl	76.7	–	–	–	–
COc1ccc(NC(=O)Cn2c(-c3nonc3N)nc3ccccc32)cc1Cl	100	>4	>4	>4	–
Nc1nonc1-c1nc2c(Cl)cccc2[nH]1	99.8	>4	>4	1	–
CC(=O)Nc1nonc1-c1nc2ccccc2n1Cc1ccccn1	104	>4	>4	>4	–
CC(=O)Nc1nonc1-c1nc2ccccc2n1Cc1ccc(C(C)(C)C)cc1	73.5	–	–	–	–
O=C(Nc1nonc1-c1nc2ccccc2n1Cc1ccncc1)c1ccncc1	97.1	>4	>4	>4	–
CN(C)c1nc(N)nc(Cn2c(-c3nonc3N)nc3ccccc32)n1	80.8	>4	>4	2	–
Nc1nonc1-c1nc2cc3ccccc3cc2[nH]1	–	>4	4	0.5	–
CC(=O)Nc1nonc1-c1nc2ccccc2n1Cc1cccc(C(F)(F)F)c1	82.2	>4	>4	>4	–
Nc1nonc1-c1nc2ccccc2n1Cc1nnn[nH]1	103	>4	>4	>4	–
Cn1c(-c2nonc2NC(=O)c2ccc(F)cc2)nc2ccccc21	99.5	–	–	–	–
Cc1cc(C)cc(NC(=O)Cn2c(-c3nonc3N)nc3ccccc32)c1	109	>4	>4	>4	–
COc1ccc(Cn2c(-c3nonc3NC(C)=O)nc3ccccc32)cc1	85	>4	>4	>4	–
Nc1nonc1-c1nc2ccccc2n1CC(=O)Nc1ccc(F)c(Cl)c1	70.5	>4	>4	2	–

Structure (SMILES)	growth at 10 µM [1] [%]	EC [2] [µM]	EC [3] [µM]	EC [4] [µM]	GI50 [5] [nM]
Nc1nonc1-c1nc2ccccc2n1CC(=O)Nc1ccc(OC(F)(F)F)cc1	105	>4	>4	4	–
CCC(=O)Nc1nonc1-c1nc2ccccc2n1Cc1ccc(F)cc1Cl	64.5	>4	>4	>4	–
Nc1nonc1-c1nc2ccccc2n1Cc1ccc(Cl)cc1	85	>4	>4	>4	–
Nc1nonc1-c1nc2cc(F)ccc2[nH]1	97.8	>5	>4	2	–
C#CCn1c(-c2nonc2N)nc2ccccc21	99.6	>4	>4	>4	–
N#CCCNc1nonc1-c1nc2ccccc2n1CC(=O)c1ccc(N)cc1 [AVANBULIN]	–	–	–	–	6.5
Nc1nonc1-c1nc2ccccc2n1Cc1ccccn1	89.3	>4	>4	2	–
COc1ccc(Cn2c(-c3nonc3N)nc3cc(C(F)(F)F)ccc32)cc1	81.1	>4	>4	>4	–
N#Cc1ccc(Cn2c(-c3nonc3N)nc3ccccc32)cc1	79.8	>4	>4	4	–
C=CCn1c(-c2nonc2NC(C)=O)nc2ccccc21	96.5	>4	>4	>4	–
Nc1nonc1-c1nc2ccccc2[nH]1	103	>4	>4	2	–
Nc1nonc1-c1nc2ccccc2n1Cc1ccncc1	97	–	–	–	–
Cc1cccc(C)c1NC(=O)Cn1c(-c2nonc2N)nc2ccccc21	90.2	>4	>4	>4	–
CC(C)(C)c1ccc(Cn2c(-c3nonc3N)nc3ccccc32)cc1	67.4	>4	>4	>4	–
Nc1nonc1-c1nc2ccccc2n1Cc1cc2c(cc1Br)OCO2	86.1	>4	>4	>4	–
Cc1ccc(Cn2c(-c3nonc3N)nc3ccccc32)cc1	70.4	–	–	–	–
Cc1ccc(NC(=O)Cn2c(-c3nonc3NC(=O)c3ccc(F)cc3)nc3ccccc32)cc1F	71.8	–	–	–	–
CC(=O)Nc1nonc1-c1nc2ccccc2n1Cc1ccc(C#N)cc1	94.1	>4	>4	>4	–
Nc1nonc1-c1nc2ccccc2n1CC(=O)Nc1ccc2c(c1)COC2=O	80.8	>4	4	2	–
CC(=O)Nc1nonc1-c1nc2ccccc2n1Cc1ccncc1	101	>5	>4	>4	–
COc1ccc2[nH]c(-c3nonc3N)nc2c1	101	>5	>4	0.5	–
Nc1nc(Cn2c(-c3nonc3N)nc3ccccc32)nc(N2CCCCC2)n1	87.7	>4	>4	4	–
N#Cc1ccc2[nH]c(-c3nonc3N)nc2c1	107	>4	>4	>4	–
